Reference: ChEMBL document CHEMBL4732185, “Synthesis, biological evaluation and structure-activity relationship of novel dichloroacetophenones targeting pyruvate dehydrogenase kinases with potent anticancer activity” (Eur J Med Chem, 2021)
Active and inactive are the calls of the source. No cut-off for these calls is given here.

Experiments:
[1] = tested on: MCF7; test: Antiproliferative activity against human MCF7 cells assessed as growth inhibition at 1 uM after 72 hrs by MTT assay relative to control; assay type: functional
Outline: (§1)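 Single-concentration MTT screen on MCF-7 and A549 cells grown in DMEM + 10% FBS. Cells at 3000–6000/well, cultured overnight, then given compound in buffer with 1% DMSO for 72 h. MTT (0.5 mg/mL) added for 4 h, formazan dissolved in DMSO, A570 read. Percent inhibition reported as the average ± S.D. of three independent measurements.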

[2] = Inhibition of PDK (unknown origin) using RYHGHSMSDP as substrate after 30 mins by Kinase-Glo luminescent assay; parameters: species or system Homo sapiens
[3] = tested on: PC-3; test: Antiproliferative activity against human PC3 cells assessed as growth inhibition after 72 hrs by MTT assay; assay type: functional, cell-based; conditions: Homo sapiens, PC-3, 72 h; read-out: IC50
Outline: (§2)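 MTT viability assay. Cancer lines seeded at 3000–6000 cells/well and L02 at 7000 cells/well, cultured overnight, then exposed to a full dose range for 72 h. MTT (0.5 mg/mL) added for 4 h, supernatant removed, formazan dissolved in DMSO, absorbance read at 570 nm. IC50 taken as the mean of three independent experiments. Cells grown in DMEM + 10% FBS, 37 °C, 5% CO2.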

[4] = tested on: A549; test: Antiproliferative activity against human A549 cells assessed as growth inhibition at 10 uM after 72 hrs by MTT assay relative to control; assay type: functional; conditions: read-out: GI; outline: as §1
[5] = tested on: A-375; test: Induction of cell cycle arrest in human A375 cells assessed as accumulation at S phase at 5 uM after 24 hrs by propidium iodide staining based flow cytometric analysis (reference value: 37.33%); assay type: functional
[6] = tested on: A-375; test: Induction of apoptosis in human A375 cells assessed as late apoptotic cells at 5 uM after 24 hrs by annexinV-FITC/propidium iodide staining based flow cytometric analysis (reference value: 0.63%); assay type: functional
[7] = tested on: MCF7; test: Antiproliferative activity against human MCF7 cells assessed as growth inhibition at 10 uM after 72 hrs by MTT assay relative to control; assay type: functional; conditions: read-out: GI; outline: as §1
[8] = tested on: A-375; test: Induction of apoptosis in human A375 cells assessed as necrotic cells at 5 uM after 12 hrs by annexinV-FITC/propidium iodide staining based flow cytometric analysis (reference value: 0.56%); assay type: functional
[9] = tested on: A-375; test: Induction of apoptosis in human A375 cells assessed as necrotic cells at 5 uM after 24 hrs by annexinV-FITC/propidium iodide staining based flow cytometric analysis (reference value: 0.56%); assay type: functional
[10] = tested on: MCF7; test: Antiproliferative activity against human MCF7 cells assessed as growth inhibition after 72 hrs by MTT assay; assay type: functional, cell-based; conditions: Homo sapiens, MCF7, 72 h; read-out: IC50; outline: as §2
[11] = tested on: A549; test: Antiproliferative activity against human A549 cells assessed as growth inhibition after 72 hrs by MTT assay; assay type: functional, cell-based; conditions: Homo sapiens, A549, 72 h; read-out: IC50; outline: as §2
[12] = organism: Homo sapiens; test: Inhibition of PDK (unknown origin) using RYHGHSMSDP as substrate at 1 uM after 30 mins by Kinase-Glo luminescent assay
[13] = tested on: A549; test: Antiproliferative activity against human A549 cells assessed as growth inhibition at 1 uM after 72 hrs by MTT assay relative to control; assay type: functional; outline: as §1
[14] = tested on: A-375; test: Induction of apoptosis in human A375 cells assessed as viable cells at 5 uM after 24 hrs by annexinV-FITC/propidium iodide staining based flow cytometric analysis (Rvb= 97.94%); assay type: functional; conditions: read-out: Activity
[15] = tested on: A-375; test: Induction of cell cycle arrest in human A375 cells assessed as accumulation at G2 phase at 5 uM after 24 hrs by propidium iodide staining based flow cytometric analysis (reference value: 10.02%); assay type: functional
[16] = tested on: A-375; test: Induction of apoptosis in human A375 cells assessed as late apoptotic cells at 5 uM after 36 hrs by annexinV-FITC/propidium iodide staining based flow cytometric analysis (reference value: 1.02%); assay type: functional
[17] = tested on: L02; test: Cytotoxicity against human L02 cells assessed as reduction in cell viability after 72 hrs by MTT assay; assay type: cell-based; conditions: Homo sapiens, L02, 72 h; read-out: IC50; outline: as §2
[18] = tested on: A-375; test: Induction of apoptosis in human A375 cells assessed as late apoptotic cells at 5 uM after 12 hrs by annexinV-FITC/propidium iodide staining based flow cytometric analysis (reference value: 0.63%); assay type: functional
[19] = tested on: HCT-116; test: Antiproliferative activity against human HCT-116 cells assessed as growth inhibition after 72 hrs by MTT assay; assay type: functional, cell-based; conditions: Homo sapiens, HCT-116, 72 h; read-out: IC50; outline: as §2
[20] = tested on: A-375; test: Induction of apoptosis in human A375 cells assessed as necrotic cells at 5 uM after 36 hrs by annexinV-FITC/propidium iodide staining based flow cytometric analysis (reference value: 1.63%); assay type: functional
[21] = tested on: A-375; test: Induction of cell cycle arrest in human A375 cells assessed as accumulation at G1 phase at 5 uM after 24 hrs by propidium iodide staining based flow cytometric analysis (reference value: 52.65%); assay type: functional
[22] = tested on: A-375; test: Induction of apoptosis in human A375 cells assessed as early apoptotic cells at 5 uM after 24 hrs by annexinV-FITC/propidium iodide staining based flow cytometric analysis (reference value: 0.87%); assay type: functional
[23] = tested on: A-375; test: Induction of apoptosis in human A375 cells assessed as viable cells at 5 uM after 12 hrs by annexinV-FITC/propidium iodide staining based flow cytometric analysis (reference value: 97.94%); assay type: functional; conditions: read-out: Activity
[24] = tested on: A-375; test: Induction of apoptosis in human A375 cells assessed as early apoptotic cells at 5 uM after 12 hrs by annexinV-FITC/propidium iodide staining based flow cytometric analysis (reference value: 0.87%); assay type: functional
[25] = tested on: A-375; test: Inhibition of PDK in human A375 cells assessed as reduction in phosphorylation of PDC E1alpha at ser293 residues at 5 uM after 24 hrs by Western blot analysis; assay type: cell-based
Outline: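 A375 cells in 6-well plates, treated 24 h. Lysed 15 min and spun 12000 rpm at 4 °C for 15 min. Protein equalized by BCA and denatured in SDS buffer at 100 °C for 8 min. Run on SDS-PAGE, transferred to nitrocellulose, blocked in 5% milk 2 h, primary antibody overnight, HRP anti-rabbit IgG 2 h, ECL detection.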

[26] = tested on: A-375; test: Induction of apoptosis in human A375 cells assessed as viable cells at 5 uM after 36 hrs by annexinV-FITC/propidium iodide staining based flow cytometric analysis (reference value: 94.15%); assay type: functional; conditions: read-out: Activity
[27] = tested on: A-375; test: Induction of apoptosis in human A375 cells assessed as early apoptotic cells at 5 uM after 36 hrs by annexinV-FITC/propidium iodide staining based flow cytometric analysis (reference value: 3.2%); assay type: functional
[28] = tested on: A-375; test: Antiproliferative activity against human A375 cells assessed as growth inhibition after 72 hrs by MTT assay; assay type: functional, cell-based; conditions: Homo sapiens, A-375, 72 h; read-out: IC50; outline: as §2
[29] = tested on: SH-SY5Y; test: Antiproliferative activity against human SHSY-5Y cells assessed as growth inhibition after 72 hrs by MTT assay; assay type: functional, cell-based; conditions: Homo sapiens, SH-SY5Y, 72 h; read-out: IC50; outline: as §2
[30] = tested on: A549; test: Antiproliferative activity against human A549 cells assessed as reduction in cell viability after 24 hrs by MTT assay; assay type: functional, cell-based; conditions: A549, 24 h
[31] = organism: Homo sapiens; test: Inhibition of PDK (unknown origin) using RYHGHSMSDP as substrate at 80 uM after 30 mins by Kinase-Glo luminescent assay

SMILES | growth inhibition (GI) [1] | EC50 [2] | IC50 [3] | inhibition of growth at 10 µM [4] | inhibition of growth at 10 µM [7] | IC50 [10] | IC50 [11] | IC50 [17] | IC50 [19] | IC50 [28] | IC50 [29] | further results
CC(C)Oc1ccc(C(=O)C(Cl)Cl)cc1[N+](=O)[O-] | inactive | 0.33 µM | 8.7 µM | 98.2% | 73.4% | 7.8 µM | 3.5 µM | 16.9 µM | 6.2 µM | 4.9 µM | 5.6 µM | Activity [5]: 30.65%; Activity [6]: 6.83%; Activity [8]: 3.77%; Activity [9]: 4.29%; inhibition [12]: 72.4%; inhibition of growth at 1 µM ([13]; read-out: GI): 18.7%; viability at 5 µM [14]: 84.2%; Activity [15]: 11.01%; Activity [16]: 18.83%; Activity [18]: 2.66%; Activity [20]: 2.31%; Activity [21]: 58.34%; Activity [22]: 4.71%; viability at 5 µM [23]: 91.1%; Activity [24]: 2.43%; inhibition [25]: Active; viability at 5 µM [26]: 68.9%; Activity [27]: 6.6%
O=C(c1ccccc1)C(Cl)Cl | inactive | > 80 µM | 23.1 µM | 55.2% | 42.2% | 21.4 µM | 18.7 µM | 19.7 µM | 12.9 µM | 16.9 µM | 17.7 µM | growth inhibition (GI) [13]: inactive; IC50 [30]: 15.9 µM; inhibition [31]: 36.6%
